# Active and inactive are the calls of the source. No cut-off for these calls is given here.
# Key:
# HL-60 = assay: Cytotoxicity against human HL60 cells after 24 hrs by MTT assay; type: functional, cell-based; settings: HL-60, 24 h
# In short: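 HL-60 cells kept in RPMI 1640 with 10% FBS, no antibiotics, 37 °C, humidified 5% CO2. Cells (9 × 10^5 cells/mL) exposed to compound in 96-well plates for 24 h at 37 °C. MTT in PBS (5 mg/mL) added for 2 h, then DMSO, shaken 1 h and read photometrically. IC50 determined; cisplatin reference.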
# Escherichia coli = assay: Antibacterial activity against Escherichia coli assessed as zone of inhibition at 5 uL and 32 degC after 36 hrs by disk diffusion method; type: functional
# In short: (§1)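 Disc diffusion on AC agar, each strain spread evenly over the medium; test compounds given as 1% (w/v) DMSO solutions. Plates covered and incubated 36 h at 32 °C, then the diameter of the zone of inhibited growth measured in mm. Tetracycline served as antibacterial reference.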
# Burkholderia gladioli = assay: Antibacterial activity against Pseudomonas antimicrobica assessed as zone of inhibition at 5 uL and 32 degC after 36 hrs by disk diffusion method; type: functional; in short: as §1
# Staphylococcus equorum = assay: Antibacterial activity against Staphylococcus equorum assessed as zone of inhibition at 5 uL and 32 degC after 36 hrs at by disk diffusion method; type: functional; in short: as §1
# Streptococcus entericus = assay: Antibacterial activity against Streptococcus entericus assessed as zone of inhibition at 5 uL and 32 degC after 36 hrs by disk diffusion method; type: functional; in short: as §1
# Yarrowia lipolytica = assay: Antifungal activity against Yarrowia lipolytica assessed as zone of inhibition at 5 uL and 28 degC after 36 hrs by disk diffusion method; type: functional
# In short: (§2)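 Agar disc diffusion with the test compound applied as a 1% (w/v) DMSO solution. Yeasts were grown on AC agar and Aspergillus niger on potato dextrose broth agar, each strain spread evenly. Plates were covered and kept 36 h at 28 °C, and the inhibition zone diameter was read in mm. Clotrimazole served as reference.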
# Nakaseomyces glabratus = assay: Antifungal activity against Candida glabrata assessed as zone of inhibition at 5 uL and 28 degC after 36 hrs by disk diffusion method; type: functional; in short: as §2
# Aspergillus niger = assay: Antifungal activity against Aspergillus niger assessed as zone of inhibition at 5 uL and 28 degC after 36 hrs by disk diffusion method; type: functional; in short: as §2
# [1] = Antifungal activity against Hyphopichia burtonii assessed as zone of inhibition at 5 uL and 28 degC after 36 hrs by disk diffusion method; type: functional; in short: as §2
smiles,measurement,setting,value
C=CC1=CCC[C@]2(C)[C@@H]([C@H](C)CCCC(C)C)CC[C@@H]12,IC50,HL-60,> 100 µM
same,diameter of the inhibition zone (DIZ),Escherichia coli,inactive
same,diameter of the inhibition zone (DIZ),Burkholderia gladioli,inactive
same,diameter of the inhibition zone (DIZ),Staphylococcus equorum,10 mm
same,diameter of the inhibition zone (DIZ),Streptococcus entericus,9 mm
same,diameter of the inhibition zone (DIZ),Yarrowia lipolytica,inactive
same,diameter of the inhibition zone (DIZ),Nakaseomyces glabratus,inactive
same,diameter of the inhibition zone (DIZ),Aspergillus niger,inactive
same,diameter of the inhibition zone (DIZ),[1],inactive

# — ChEMBL document CHEMBL1806372, “Cytotoxic ring A-modified steroid analogues derived from Grundmann's ketone” (Eur J Med Chem, 2011)
